These results are taken from ChEMBL document CHEMBL4308879, “Seco-4-methyl-DCK derivatives as potent chemosensitizers” (Bioorg Med Chem Lett, 2019).

Structures are written as SMILES.

Data set [1] is described as follows: Cytotoxicity against HOSEC assessed as survival at 10 uM after 48 hrs by MTT assay relative to control. The conditions noted are these: human, HOSEC cells; read-out: Survival. Put shortly:
(§1)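 Survival ratio (%) determined from the surviving fraction after treatment. Reported as mean of three independent experiments.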
For orientation: Tetrazolium dyes change colour on reduction, which living cells bring about.

The nature of data set [2]: Cytotoxicity against HUVEC assessed as survival at 10 uM after 48 hrs by MTT assay relative to control. It is filed as cell-based. The following applies: human, HUVEC cells; read-out: Survival. Put shortly: as §1
The nature of data set [3]: Cytotoxicity against human T29 cells assessed as survival at 10 uM after 48 hrs by MTT assay relative to control. In kind it is cell-based. The conditions noted are these: read-out: Survival. Put shortly: as §1
Data set [4] can be described thus: Cytotoxicity against human A2780/TAX cells assessed as survival at 10 uM after 48 hrs by MTT assay relative to control. In kind it is cell-based, A2780/Taxol. The conditions noted are these: read-out: Survival. Put shortly:
as §1

For data set [5], the system named is A2780/Taxol. In words: Reversal ratio of IC50 for paclitaxel-induced cytotoxicity against human A2780/TAX cells in absence of compound to IC50 paclitaxel-induced cytotoxicity against human A2780/TAX cells in presence of compound. In kind it is functional.
A short description of data set [6]: Cytotoxicity against human A2780/CDDP cells assessed as survival at 10 uM after 48 hrs by MTT assay relative to control. In kind it is cell-based. The conditions noted are these: read-out: Survival. Put shortly:
as §1

Data set [7] can be described thus: Cytotoxicity against human KBV cells assessed as survival at 10 uM after 48 hrs by MTT assay relative to control. In kind it is cell-based. The following applies: read-out: Survival. The method, boiled down:
as §1

The nature of data set [8]: Reversal ratio of IC50 for cisplatin-induced cytotoxicity against human A2780/CDDP cells in absence of compound to IC50 for cisplatin-induced cytotoxicity against human A2780/CDDP cells in presence of compound. In kind it is functional.
Data set [9] is described as follows: Reversal ratio of IC50 for vincristine-induced cytotoxicity against human KBV cells in absence of compound to IC50 for vincristine-induced cytotoxicity against human KBV cells in presence of compound. It is filed as functional.
Data set [10] deals with KB. In words: Cytotoxicity against human KB cells after 48 hrs by MTT assay. In kind it is functional, cell-based.
Data set [11] is described as follows: Resistance ratio of IC50 for human KBV cells to IC50 for human KB cells. It is filed as functional.

Turning to `CCOc1ccc2c(C)cc(=O)oc2c1COC(=O)c1ccc(F)cc1`, the viability at 48 h, 10 µM is 78.3% in [1], 87.2% in data set [2], 88.6% in [3] and 93.4% in [4]. The “Ratio IC50” value in [5] amounted to 61.

In the case of `COc1ccc(/C=C/C(=O)OCc2c(OC(C)C)ccc3c(C)cc(=O)oc23)cc1`, the viability at 48 h, 10 µM is 93.6% in data set [1]; 98.9% in data set [2]; 90.4% in [3]; 98.1% in [4]; 131% in data set [6]; 108% in [7]. Also, the “Ratio IC50” value in data set [5] amounted to 496; in data set [8], 0.78; in data set [9], 1257.

For the molecule `CCOc1ccc2c(C)cc(=O)oc2c1COC(=O)c1ccc(C)cc1`, the viability at 48 h, 10 µM in data set [1] was 64.7%; in data set [2] it was 77.1%; in data set [3], 86.1%; in data set [4] it was 95.8%. In addition, the “Ratio IC50” value in [5] is on record as 26.

Take `Cc1cc(=O)oc2c(COC(=O)c3cccc(N(C)C)c3)c(OC(C)C)ccc12`: the viability at 48 h, 10 µM in data set [1] was 76%; in [2], 84.8%; in data set [3], 90.8%; in [4], 102%. In addition, the “Ratio IC50” value in [5] turned out to be 86.

For `CCCc1ccc(C(=O)OCc2c(OC(C)C)ccc3c(C)cc(=O)oc23)cc1`, the viability at 48 h, 10 µM in data set [1] was 87.5%; in data set [2], 82.2%; in [3], 92.7%; in data set [4], 101%. The “Ratio IC50” value in data set [5] is reported as 45.

For `CCOc1ccc2c(C)cc(=O)oc2c1COC(=O)c1c(F)cccc1F`, the viability at 48 h, 10 µM in data set [1] turned out to be 78.2%; in data set [2] it was 86.3%; in [3], 94.6%; in [4], 101%. Moreover, the “Ratio IC50” value in data set [5] amounted to 72.

In the case of `CCOc1ccc2c(C)cc(=O)oc2c1COC(=O)c1cc(OC)c(OC)cc1OC`, the viability at 48 h, 10 µM in data set [1] was found to be 78.2%; in data set [2], 88.8%; in data set [3], 89.5%; in [4], 84.1%. Also, the “Ratio IC50” value in [5] is given as 47.

Consider `COc1cc(OC)c(C(=O)OCc2c(OC(C)C)ccc3c(C)cc(=O)oc23)cc1OC`, for which the viability at 48 h, 10 µM came out at 86.3% in data set [1], 72.7% in data set [2], 90.9% in data set [3] and 106% in data set [4]. Moreover, in data set [5], the “Ratio IC50” value was determined as 161.

Consider `Cc1cc(=O)oc2c(COC(=O)/C=C/c3ccccc3)c(OC(C)C)ccc12`, for which the viability at 48 h, 10 µM was 105% in data set [1], 95.9% in [2], 104% in [3] and 103% in [4]. Moreover, the “Ratio IC50” value in data set [5] is 32.

Take `COc1ccc(C(=O)OCc2c(OC(C)C)ccc3c(C)cc(=O)oc23)cc1OC`: the viability at 48 h, 10 µM in data set [1] was found to be 107%; in data set [2], 84.2%; in data set [3], 101%; in data set [4] it was 102%. Moreover, the “Ratio IC50” value in [5] worked out at 197.

Take `CCOc1ccc2c(C)cc(=O)oc2c1COC(=O)/C=C/c1ccc(Cl)cc1`: the viability at 48 h, 10 µM in data set [1] worked out at 90.7%; in [2], 101%; in data set [3], 106%; in data set [4] it was 102%. Moreover, the “Ratio IC50” value in data set [5] came to 14.

Regarding `CCOc1ccc2c(C)cc(=O)oc2c1COC(=O)c1ccc(Cl)c([N+](=O)[O-])c1`, the viability at 48 h, 10 µM in data set [1] is 50.1%; in data set [2], 81%; in [3], 72.6%; in data set [4], 78.7%. Besides, in data set [5], the “Ratio IC50” value turned out to be 31.

For `CCCc1ccc(C(=O)OCc2c(OCC)ccc3c(C)cc(=O)oc23)cc1`, the viability at 48 h, 10 µM in data set [1] turned out to be 76%; in [2], 78.4%; in data set [3], 97.2%; in data set [4], 84%. For the same molecule, the “Ratio IC50” value in [5] is recorded as 54.

In the case of `CCOc1ccc2c(C)cc(=O)oc2c1COC(=O)c1cccc(N(C)C)c1`, the viability at 48 h, 10 µM was 97.2% in [1]; 96.3% in [2]; 106% in data set [3]; 97% in [4]; 117% in data set [6]; 104% in [7]. Also, the entries for the “Ratio IC50” value in data set [5], in data set [8] and in [9] were 224, 0.83 and 314, respectively.

Consider `CCOc1ccc2c(C)cc(=O)oc2c1COC(=O)c1ccc(C(C)(C)C)cc1`, for which the viability at 48 h, 10 µM came to 79.8% in data set [1], 76% in data set [2], 87.1% in data set [3] and 95.1% in [4]. Further, the “Ratio IC50” value in data set [5] was found to be 158.

A word on the IC50: it is the concentration that gives 50% inhibition. A low value points to greater potency in that assay. In data set [10], `CC[C@]1(O)C[C@H]2CN(CCc3c([nH]c4ccccc34)[C@@](C(=O)OC)(c3cc4c(cc3OC)N(C=O)[C@H]3[C@@](O)(C(=O)OC)[C@H](OC(C)=O)[C@]5(CC)C=CCN6CC[C@]43[C@@H]65)C2)C1` [VINCRISTINE] yielded an IC50 of 0.21 nM. Moreover, in data set [11], the “Ratio IC50” value is on record as 3173.

For `CCOc1ccc2c(C)cc(=O)oc2c1COC(=O)c1cccc(OC)c1`, the viability at 48 h, 10 µM in data set [1] is 68.4%; in data set [2], 79.8%; in [3] it was 83.4%; in [4] it was 76.5%. Besides, the “Ratio IC50” value in data set [5] was 56.

With `CCOc1ccc2c(C)cc(=O)oc2c1COC(=O)c1ccc(OC)c(OC)c1`, the viability at 48 h, 10 µM in [1] was found to be 72%; in data set [2] it was 83.4%; in data set [3], 86.1%; in data set [4] it was 83.1%. In data set [5], the “Ratio IC50” value is 101.

On to `Cc1cc(=O)oc2c(COC(=O)c3ccc(F)cc3)c(OC(C)C)ccc12`, for which the viability at 48 h, 10 µM is 70.5% in data set [1], 79.7% in data set [2], 85.3% in data set [3] and 102% in data set [4]. The “Ratio IC50” value in [5] is recorded as 93.

Regarding `Cc1cc(=O)oc2c(CO)c(OC(C)C)ccc12`, the viability at 48 h, 10 µM in data set [1] came out at 80.2%; in data set [2], 84.7%; in [3], 88.6%; in data set [4], 94.6%.

Regarding `CCOc1ccc2c(C)cc(=O)oc2c1COC(=O)/C=C/c1ccc(OC)cc1`, the viability at 48 h, 10 µM in data set [1] was found to be 84.9%; in [2] it was 93.8%; in [3], 98.9%; in [4], 83.6%; in data set [6] it was 123%; in [7], 105%. Moreover, the entries for the “Ratio IC50” value in data set [5], in data set [8] and in data set [9] were 735, 0.76 and 793, respectively.

As for `CCOc1ccc2c(C)cc(=O)oc2c1COC(=O)CCc1ccc(OC)cc1`, the viability at 48 h, 10 µM in data set [1] came to 73.5%; in data set [2], 85%; in data set [3], 91.3%; in data set [4], 101%. The “Ratio IC50” value in [5] is recorded as 6.

For the molecule `Cc1ccc(C(=O)OCc2c(OC(C)C)ccc3c(C)cc(=O)oc23)cc1`, the viability at 48 h, 10 µM came out at 79.8% in data set [1], 75.6% in data set [2], 91.2% in data set [3] and 95.2% in data set [4]. Further, the “Ratio IC50” value in data set [5] is 95.

With `CCOc1ccc2c(C)cc(=O)oc2c1COC(=O)/C=C/c1ccccc1`, the viability at 48 h, 10 µM in [1] came out at 92.2%; in data set [2], 84.7%; in data set [3], 98.7%; in data set [4] it was 98.9%. Further, the “Ratio IC50” value in [5] stood at 97.

On to `COc1cc(C(=O)OCc2c(OC(C)C)ccc3c(C)cc(=O)oc23)cc(OC)c1OC`, for which the viability at 48 h, 10 µM worked out at 61.7% in [1]; 73.1% in data set [2]; 81.5% in data set [3]; 94.6% in [4]; 65.5% in [6]; 96.1% in data set [7]. For the same molecule, the “Ratio IC50” value in data set [5] was found to be 354; in data set [8], 0.86; in data set [9] it was 134.

Consider `Cc1cc(=O)oc2c(COC(=O)c3ccc(C(C)(C)C)cc3)c(OC(C)C)ccc12`, for which the viability at 48 h, 10 µM in [1] was found to be 90.6%; in [2], 83.7%; in data set [3] it was 96%; in [4], 104%. Also, in data set [5], the “Ratio IC50” value was found to be 72.

As for `CCOc1ccc2c(C)cc(=O)oc2c1COC(=O)c1cc(OC)c(OC)c(OC)c1`, the viability at 48 h, 10 µM in data set [1] was found to be 86.7%; in data set [2], 99.7%; in data set [3], 103%; in data set [4] it was 97.6%. In addition, the “Ratio IC50” value in [5] was determined as 51.
